Assay results from PubChem BioAssay AID504383 (The Scripps Research Institute Molecular Screening Center, 2011).
Among all 2,500 compounds or so, about 1,200 (48%) were called active. So high a share suggests a set chosen from earlier hits. The list shows a part of the results. Unmarked numbers belong to inactive results.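 Rule for the calls: active = mean activation above the low control average plus 3 SD, as set in the primary screen (cut at about 12% in these data); inactive = the rest.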

The compounds below were run against Troponin I, cardiac muscle (Homo sapiens) + Troponin T, cardiac muscle (Homo sapiens) + Troponin C, slow skeletal and cardiac muscles (Homo sapiens) (UniProt P19429+P45379+P63316) (assay: cardiac RTF calcium sensitivity activators, confirmation, biochemical, IANBD-TnC fluorescence, triplicate (AID 504383;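 note: 0% = DMSO at 0.472 mM calcium and 100% = DMSO at 2.9 mM calcium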)). Settings: IANBD-labeled cardiac RTF, Ca2+ sensitivity fluorescence; at 7.2 µM; active compounds read high; scaled from EC20 to saturating calcium; tested at EC20 calcium, 0.472 mM.
How it was run: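 Assay system: labelled regulated thin filament protein complex; schedule: 15 min compound incubation with filaments at 25 °C; benchmarks: low control EC20 calcium, high control EC100 calcium; reagent: Ca2+ 0.472 mM, EC20 level; doses: one dose, 7.2 µM nominal; evaluation: fluorescence gain scaled between EC20 and EC100 calcium controls; signal: filament fluorescence intensity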

Structure (SMILES) | activation
CC(=O)NN1C(=O)/C(=C\c2ccc(O)cc2)SC1=S | 12.5% (active)
CCc1ccc(NC(=O)C2CCN(S(=O)(=O)c3ccc4[nH]c(=O)ccc4c3)CC2)cc1 | 12.1% (active)
COc1ccc(-c2nnc(-c3cccnc3)o2)cc1 | 48.2% (active)
COc1ccc(-n2nnnc2SCC(=O)c2cc3ccccc3o2)cc1 | 40.8% (active)
C[C@H]1CN([C@@H](C)CO)C(=O)Cc2cc(NC(=O)CCC(F)(F)F)ccc2O[C@H]1CN(C)S(C)(=O)=O | 15.4% (active)
C=CCn1cccc(C(=O)Nc2ccc(OC)c(Cl)c2)c1=O | 7.57%
CCC(=O)N(C)CCc1cc2c(c(OC)c1/C=N/NC(=O)c1ccc(Br)cc1)OCO2 | 8.22%
COc1ccc(NC(=O)CC2C(=O)N(Cc3ccco3)C(=S)N2C(C)C)cc1 (stereo not given) | 41.6% (active)
O=C(N/C(=C/c1cn(-c2ccccc2)nc1-c1ccccc1)C(=O)N1CCOCC1)c1ccc(Cl)cc1Cl | 12.7% (active)
Nc1nc(SCC(=O)Nc2ccc(Cl)cc2)[nH]c(=O)c1-c1ccccc1 | 5.51%
COCCCN1C(=O)/C(=C/c2ccc(CNS(=O)(=O)c3ccccc3)o2)C(C(=O)OC)=C1C | 8.19%
CC1CCCCN1C(=O)Cn1nnc(-c2cccnc2)n1 (stereo not given) | 5.92%
CC1(c2ccc(OC(F)F)cc2)NC(=O)N(CC(=O)Nc2ccc(F)cc2)C1=O (stereo not given) | 1.92%
CCN1CCN(Cc2c(O)ccc3c2O/C(=C\C=C\c2ccccc2OC)C3=O)CC1 | 8.36%
Cc1ccc(N=C2NC(=O)/C(=C/c3cn(C)c4ccccc34)S2)cc1C | 6.33%
CC1CCN(c2oc(-c3ccccc3F)nc2C#N)CC1 | 10.8%
CC1(c2cccc(Br)c2)NC(=O)NC1=O (stereo not given) | 52.2% (active)
CC(=O)Nc1ccc2nc3c(=O)n(C)c(=O)n(C)c3nc2c1 | 18.8% (active)
C[C@H]1CCC(=O)N([C@H](CSc2ccc(Br)cc2)Cc2ccccc2)CC1 | 6.56%
COc1ccc(OC)c(/C=c2\sc3nc(-c4cccs4)nn3c2=O)c1 | 9.45%
C#CCSc1nc2[nH]ncc2c(=O)[nH]1 | 5.4%
Cc1cccc(/C=C2/SC(=O)N(Cc3ccccc3)C2=O)n1 | 47.1% (active)
CCCN(CCC)c1nc2c(C)cccn2c(=O)c1/C=C1/SC(=S)N(Cc2ccco2)C1=O | 3.6%
COc1cc(C2C=C(c3cccs3)Nc3ncnn32)cc(OC)c1OC (stereo not given) | 12.2% (active)
CC(=O)Nc1ccc(N2C(=O)CSC2c2ccc(F)cc2)cc1 (stereo not given) | 81.7% (active)
COc1ccccc1N1CCN(C(=O)c2cn(-c3ccccc3)nc2-c2cccnc2)CC1 | 10%
Cc1ccc(C(=O)NN2C(=O)/C(=C/c3cccn3C)SC2=S)cc1 | 25.1% (active)
Cc1cc(Cl)ccc1OCC(=O)NCCOc1nc(N2CCOCC2)nc(N2CCOCC2)n1 | 6.88%
O=C(CN1CCN(c2ccccc2F)CC1)NCc1ccc(Cl)cc1 | 13% (active)
Cc1nc(NC(=O)c2ccccc2[N+](=O)[O-])sc1C(=O)N(C)C | 11.2%
